ChEMBL document CHEMBL5120858, “Structure-activity relationship and antitumor activity of 1,4-pyrazine-containing inhibitors of histone acetyltransferases P300/CBP” (Eur J Med Chem, 2022)

Key:
[1] = target: T1, Histone acetyltransferase p300 (Homo sapiens, UniProt Q09472); assay: Inhibition of human p300 HAT domain (1195 to 1673 residues) using histone H3 peptide and acetyl-coA as substrates preincubated for 10 mins followed by substrate addition and measured after 30 mins by beckman scintillation counting analysis
Summary of the method: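 Radiometric HAT assay. Enzyme at 10 nM was preincubated with graded compound for 10 min at 25 °C in 50 mM phosphate pH 7.0 with 0.01% Brij-35. Reaction started with H3 (1-21) peptide (20 μM) plus Ac-CoA (1 μM ³H-Ac-CoA + 19 μM unlabelled) and run 30 min at 25 °C. Stopped with formic acid, spotted on P81 paper, washed with NaHCO₃ and scintillation counted. IC₅₀ from sigmoidal fit, mean of ≥3 experiments.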

[2] = target: T1, Histone acetyltransferase p300; assay: Inhibition of human p300 HAT domain (1195 to 1673 residues) at 10 uM using histone H3 peptide and acetyl-coA as substrates preincubated for 10 mins followed by substrate addition and measured after 30 mins by beckman scintillation counting analysis relative to control; conditions: time 40.0 min
Summary of the method: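 Single-concentration screen at 10 μM in the radiometric p300 HAT domain assay: enzyme 10 nM, pH 7.0 phosphate/Brij-35, 10 min preincubation, then H3(1-21) peptide 20 μM plus ³H/unlabelled Ac-CoA (20 μM total), 30 min at 25 °C. Filter-bound ³H-acetylated peptide was counted, and the value is given as % inhibition.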

PC-3 = assay: Antiproliferative activity against human PC-3 cells assessed as reduction in cell growth incubated for 3 to 5 days by CellTiter-Glo luminescent cell viability assay; assay type: functional, cell-based
RPMI-8226 = assay: Antiproliferative activity against human RPMI-8226 cells assessed as reduction in cell growth incubated for 3 to 5 days by CellTiter-Glo luminescent cell viability assay; assay type: functional, cell-based
MDA-MB-231 = assay: Antiproliferative activity against human MDA-MB-231 cells assessed as reduction in cell growth incubated for 3 to 5 days by CellTiter-Glo luminescent cell viability assay; assay type: functional, cell-based
LNCaP = assay: Antiproliferative activity against human LNCaP cells assessed as reduction in cell growth incubated for 3 to 5 days by CellTiter-Glo luminescent cell viability assay; assay type: functional, cell-based
MOLM-13 = assay: Antiproliferative activity against human MOLM-13 cells assessed as reduction in cell growth incubated for 3 to 5 days by CellTiter-Glo luminescent cell viability assay; assay type: functional, cell-based
Kasumi 1 [3] = assay: Inhibition of histone H3 acetylation at lysine 27 residue in human Kasumi 1 cells incubated for 12 hrs by Western blot analysis; assay type: functional, cell-based; conditions: dose 5-10 µM, DDE = dose-dependent effect
Summary of the method: (§1)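 Kasumi-1 cells (10⁶ per well) exposed to a range of compound concentrations for 12 h. Total histones extracted and 2 μg protein resolved by SDS-PAGE, then transferred to PVDF. Blots probed with antibodies to H3K9Ac, H3K18Ac, H3K27Ac and total H3, with anti-rabbit IgG secondary.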

Kasumi 1 [4] = assay: Inhibition of histone H3 acetylation at lysine 9 residue in human Kasumi 1 cells incubated for 12 hrs by Western blot analysis; assay type: functional, cell-based; conditions: dose 5-10 µM, DDE = dose-dependent effect; summary of the method: as §1

T1 sequence (Q09472 whole entry, the tested form may be a part): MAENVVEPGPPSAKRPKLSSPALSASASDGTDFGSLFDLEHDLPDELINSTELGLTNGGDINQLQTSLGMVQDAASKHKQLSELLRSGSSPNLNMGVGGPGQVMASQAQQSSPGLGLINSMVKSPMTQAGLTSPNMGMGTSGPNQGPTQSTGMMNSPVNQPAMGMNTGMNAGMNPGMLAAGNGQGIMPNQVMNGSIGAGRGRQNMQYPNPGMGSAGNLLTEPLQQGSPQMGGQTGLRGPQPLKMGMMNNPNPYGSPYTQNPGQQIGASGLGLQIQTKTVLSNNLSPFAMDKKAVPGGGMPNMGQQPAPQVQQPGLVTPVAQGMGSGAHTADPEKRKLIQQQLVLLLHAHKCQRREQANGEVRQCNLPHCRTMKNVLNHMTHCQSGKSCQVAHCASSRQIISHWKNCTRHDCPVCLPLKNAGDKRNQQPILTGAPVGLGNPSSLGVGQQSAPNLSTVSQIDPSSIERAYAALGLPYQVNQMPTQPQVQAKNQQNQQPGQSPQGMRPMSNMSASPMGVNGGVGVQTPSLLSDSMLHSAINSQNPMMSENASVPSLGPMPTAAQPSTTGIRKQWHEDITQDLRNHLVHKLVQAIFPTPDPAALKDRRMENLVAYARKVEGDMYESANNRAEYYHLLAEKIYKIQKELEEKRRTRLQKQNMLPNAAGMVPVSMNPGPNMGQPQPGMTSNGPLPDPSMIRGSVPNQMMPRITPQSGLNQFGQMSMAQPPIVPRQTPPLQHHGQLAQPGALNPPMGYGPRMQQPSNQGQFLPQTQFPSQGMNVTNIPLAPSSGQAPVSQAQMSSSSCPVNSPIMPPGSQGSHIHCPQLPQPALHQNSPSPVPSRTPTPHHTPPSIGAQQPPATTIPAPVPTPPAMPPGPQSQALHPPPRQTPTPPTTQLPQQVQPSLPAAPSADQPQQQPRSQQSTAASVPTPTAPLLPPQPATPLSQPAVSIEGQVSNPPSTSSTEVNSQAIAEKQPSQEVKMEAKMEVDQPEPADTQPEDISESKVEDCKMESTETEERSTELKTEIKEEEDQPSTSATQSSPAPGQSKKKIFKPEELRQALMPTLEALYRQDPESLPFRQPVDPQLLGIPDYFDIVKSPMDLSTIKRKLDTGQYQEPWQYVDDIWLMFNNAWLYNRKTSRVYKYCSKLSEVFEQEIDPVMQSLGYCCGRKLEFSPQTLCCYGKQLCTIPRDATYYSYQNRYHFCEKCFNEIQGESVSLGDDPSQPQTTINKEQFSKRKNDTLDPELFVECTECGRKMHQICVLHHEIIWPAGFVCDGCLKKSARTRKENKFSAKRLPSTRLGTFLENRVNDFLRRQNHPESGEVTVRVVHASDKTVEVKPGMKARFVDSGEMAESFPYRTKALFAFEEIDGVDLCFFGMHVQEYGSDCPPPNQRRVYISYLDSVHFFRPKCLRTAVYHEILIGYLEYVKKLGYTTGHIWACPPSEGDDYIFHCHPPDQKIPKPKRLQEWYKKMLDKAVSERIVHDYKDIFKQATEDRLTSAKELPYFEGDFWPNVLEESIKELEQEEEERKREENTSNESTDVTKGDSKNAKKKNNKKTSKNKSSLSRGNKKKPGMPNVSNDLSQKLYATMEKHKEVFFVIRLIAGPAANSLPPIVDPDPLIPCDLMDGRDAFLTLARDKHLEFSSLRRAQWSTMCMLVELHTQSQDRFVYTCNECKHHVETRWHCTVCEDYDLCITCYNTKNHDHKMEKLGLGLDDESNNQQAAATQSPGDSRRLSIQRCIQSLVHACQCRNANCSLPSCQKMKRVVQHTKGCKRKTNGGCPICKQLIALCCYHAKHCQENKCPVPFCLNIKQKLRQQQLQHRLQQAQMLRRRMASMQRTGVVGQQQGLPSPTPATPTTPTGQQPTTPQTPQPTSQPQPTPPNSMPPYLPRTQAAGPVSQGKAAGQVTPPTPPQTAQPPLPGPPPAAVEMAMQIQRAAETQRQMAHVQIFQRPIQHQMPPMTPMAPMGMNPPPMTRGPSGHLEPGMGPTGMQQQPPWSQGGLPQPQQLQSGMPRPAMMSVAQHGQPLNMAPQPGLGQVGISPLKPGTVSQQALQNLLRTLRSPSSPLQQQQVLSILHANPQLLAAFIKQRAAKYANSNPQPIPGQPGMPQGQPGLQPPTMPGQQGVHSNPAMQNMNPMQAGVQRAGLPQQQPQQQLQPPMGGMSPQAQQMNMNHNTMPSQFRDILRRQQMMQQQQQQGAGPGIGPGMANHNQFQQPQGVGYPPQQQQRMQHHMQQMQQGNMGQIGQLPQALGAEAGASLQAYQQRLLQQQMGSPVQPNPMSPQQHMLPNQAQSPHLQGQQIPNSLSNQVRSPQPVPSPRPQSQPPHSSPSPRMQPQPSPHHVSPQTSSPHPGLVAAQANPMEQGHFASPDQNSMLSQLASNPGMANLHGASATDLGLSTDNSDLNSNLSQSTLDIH

Compound	IC50 [1] [µM]	inhibition [2] [%]	further results
c1ccc(-c2cc(OCC3CCNCC3)cnc2-c2ccccc2)cc1	46.3		
CCc1ccc(-c2ncc(OCC3CCNCC3)nc2-c2ccc(CC)cc2)cc1	10	55	
NCCCCOc1cnc(-c2ccc(Br)cc2)c(-c2ccc(Br)cc2)n1	> 10		
CNCCCCOc1cnc(-c2ccc(Br)cc2)c(-c2ccc(Br)cc2)n1	> 10		
Cc1ccc(-c2ncc(OCC3CCNCC3)cc2-c2ccc(CO)cc2)cc1	62.6		
Fc1cc(-c2ncc(OCC3CCNCC3)nc2-c2ccc(Br)c(F)c2)ccc1Br	11.8		
CNC(=O)Nc1ccc2c(c1)CC[C@@]21OC(=O)N(CC(=O)N(Cc2ccc(F)cc2)[C@@H](C)C(F)(F)F)C1=O (single isomer, unassigned) [A-485]			EC50 (PC-3): 2.1 µM; EC50 (RPMI-8226): 0.16 µM; EC50 (MDA-MB-231): > 10 µM; EC50 (LNCaP): 0.26 µM; EC50 (MOLM-13): 0.35 µM
NCc1ccc(-c2ncc(OCC3CCNCC3)nc2-c2ccc(CN)cc2)cc1	2.8		inhibition (Kasumi 1 [3]): Dde; inhibition (Kasumi 1 [4]): Dde
Brc1ccc(-c2ncc(OCC3CCNC3)nc2-c2ccc(Br)cc2)cc1 (centres undefined)	> 10		
c1cc(-c2ccc(-c3ncc(OCC4CCNCC4)nc3-c3ccc(-c4ccncc4)cc3)cc2)ccn1	> 10	39	
O=C(O)c1cnc(-c2ccc(Br)cc2)c(-c2ccc(Br)cc2)n1	> 10	30	
CN(C)CCCOc1cnc(-c2ccc(Br)cc2)c(-c2ccc(Br)cc2)n1	> 10	4.8	
N#Cc1ccc(-c2ncc(OCC3CCNCC3)nc2-c2ccc(C#N)cc2)cc1	> 10	0	
c1ccc(-c2ccc(-c3ncc(OCC4CCNCC4)nc3-c3ccc(-c4ccccn4)cc3)cc2)nc1	> 10	37	
OCc1ccc(-c2ncc(OCC3CCNCC3)nc2-c2ccc(CO)cc2)cc1	10	48.2	
Brc1ccc(-c2ncc(OCC3CCNCC3)nc2-c2ccc(Br)c(Br)c2)cc1Br		50	
